{"data": "Published values of several laboratories", "MAP2K6": "Dual specificity mitogen-activated protein kinase kinase 6 (MAP2K6, Homo sapiens, UniProt P52564)", "note": "Protocols differ between the studies behind these lines."}
{"Compound": "O=C(Nc1cnn(-c2csc(C(=O)NC3COC3)c2)c1)Nc1c(F)cccc1Cl", "target": "MAP2K6", "effect on": "enzyme activity", "mode": "inhibitor", "tested at": "5 µM", "quantity": "remaining activity", "value": "94.4%"}
{"Compound": "Oc1cccc(-c2nc(N3CCOCC3)c3oc4ncccc4c3n2)c1", "target": "MAP2K6", "effect on": "enzyme activity", "mode": "inhibitor", "tested at": "10 µM", "quantity": "remaining activity", "value": "107%"}
{"Compound": "Cc1cc(NC(=O)c2cccc3cc(-c4cccc5[nH]nc(N)c45)ccc23)ccc1F", "target": "MAP2K6", "effect on": "enzyme activity", "mode": "inhibitor", "tested at": "0.1 µM", "quantity": "activity vs control", "value": "89%"}
{"Compound": "CS(=O)(=O)CCNCc1ccc(-c2ccc3ncnc(Nc4ccc(OCc5cccc(F)c5)c(Cl)c4)c3c2)o1", "target": "MAP2K6", "effect on": "cell-free assay", "tested at": "0.5 µM", "quantity": "remaining signal", "value": "95.4%"}
{"Compound": "CN(C)C1CCN(CC#Cc2nn(C3CCCC3)c3nc(NCc4ccccc4)ncc23)C1 (centres unmarked)", "target": "MAP2K6", "effect on": "enzyme activity", "mode": "inhibitor", "method": "FRET", "tested at": "0.1 µM", "quantity": "inhibition", "value": "0%"}
{"Compound": "Cn1c2c(c3ccc(Cl)c(Cl)c31)C(C#N)C1(CCOCC1)NC2=O (centres unmarked)", "target": "MAP2K6", "effect on": "thermal stability", "method": "DSF", "tested at": "10 µM", "quantity": "ΔTm", "value": "0 °C"}
{"Compound": "CC[C@H](CO)Nc1nc(NCc2ccccc2)c2ncn(C(C)C)c2n1", "target": "MAP2K6", "effect on": "cell-free assay", "tested at": "0.5 µM", "quantity": "remaining signal", "value": "98.2%"}
{"Compound": "COc1cc2ncnc(Nc3ccc(Oc4ccccc4)c(C)c3C)c2cc1OC", "target": "MAP2K6", "effect on": "enzyme activity", "mode": "inhibitor", "tested at": "1 µM", "quantity": "inhibition", "value": "2%"}
{"Compound": "Cc1sc(C(=O)NC2COC2)cc1-n1cc(NC(=O)Nc2c(F)cccc2Cl)cn1", "target": "MAP2K6", "effect on": "enzyme activity", "mode": "inhibitor", "tested at": "10 µM", "quantity": "remaining activity", "value": "86.4%"}
{"Compound": "N#CCCc1ccc2c(c1)-c1[nH]c3ccc([N+](=O)[O-])cc3c1CC(=O)N2", "target": "MAP2K6", "effect on": "cell-free assay", "tested at": "0.5 µM", "quantity": "remaining signal", "value": "97.2%"}
{"Compound": "CC(C)(C)c1nc2c(s1)c1nc(N)ncc1c1ccc(NS(=O)(=O)c3c(F)cccc3F)c(F)c12", "target": "Dual specificity mitogen-activated protein kinase kinase 6 (MAP2K6, Homo sapiens, UniProt P52564, S207D/T211D)", "effect on": "enzyme activity", "mode": "inhibitor", "method": "radiometric", "tested at": "1 µM", "quantity": "remaining activity", "value": "70%"}
{"Compound": "Cn1c2c(c3ccc(Cl)c(Cl)c31)C(C#N)C1(CCCC1)NC2=O (centres unmarked)", "target": "MAP2K6", "effect on": "thermal stability", "method": "DSF", "tested at": "10 µM", "quantity": "ΔTm", "value": "0 °C"}
{"Compound": "Nc1nc(Nc2ccc(S(N)(=O)=O)cc2)nn1C(=O)c1c(F)cccc1F", "target": "MAP2K6", "effect on": "cell-free assay", "tested at": "0.5 µM", "quantity": "remaining signal", "value": "90.5%"}
{"Compound": "CCC(=N\\O)/C(C)=C/c1ccc(F)cc1", "target": "MAP2K6", "effect on": "cell-free assay", "method": "competition with immobilised ligand", "tested at": "1 µM", "quantity": "remaining binding", "value": "98%"}
{"Compound": "CNC(=O)c1cc(Oc2ccc(NC(=O)Nc3ccc(Cl)c(C(F)(F)F)c3)cc2)ccn1", "target": "MAP2K6", "effect on": "enzyme activity", "mode": "inhibitor", "tested at": "0.3 µM", "quantity": "inhibition", "value": "-1%"}
{"Compound": "Cc1ccc(C(=O)Nc2ccc(CN3CCN(C)CC3)c(C(F)(F)F)c2)cc1C#Cc1cnc2cccnn12", "target": "MAP2K6", "effect on": "enzyme activity", "mode": "inhibitor", "tested at": "23.5 nM", "quantity": "remaining activity", "value": "100%"}
{"Compound": "CNCc1ccc(-c2cc(-c3nc(-c4ccc(S(=O)(=O)C(C)C)cc4)cnc3N)on2)cc1", "target": "MAP2K6", "effect on": "enzyme activity", "mode": "inhibitor", "tested at": "2 µM", "quantity": "inhibition", "value": "28%"}
{"Compound": "CCCOc1ccc(OC)c(F)c1C(=O)c1ccc(C(=O)N[C@@H]2CNC[C@H]2NC(=O)c2ccc3[nH]ncc3c2)cc1", "target": "MAP2K6", "effect on": "enzyme activity", "mode": "inhibitor", "tested at": "10 µM", "quantity": "remaining activity", "value": "103%"}
{"Compound": "FC(F)c1nc2ccccc2n1-c1nc(N2CCOCC2)nc(N2CCOCC2)n1", "target": "MAP2K6", "effect on": "enzyme activity", "mode": "inhibitor", "tested at": "10 µM", "quantity": "remaining activity", "value": "83%"}
{"Compound": "Cn1c2c(c3ccc(Cl)c(Cl)c31)C(C#N)C1(CCNCC1)NC2=O (racemic)", "target": "MAP2K6", "effect on": "thermal stability", "method": "DSF", "tested at": "10 µM", "quantity": "ΔTm", "value": "0.3 °C"}
{"Compound": "CN(C)C(=O)Cn1cc(-c2nc([C@@](C)(c3ccc(-c4cnc(N)nc4)cc3)C3CC3)no2)cn1", "target": "MAP2K6", "effect on": "cell-free assay", "method": "competition with immobilised ligand", "tested at": "1 µM", "quantity": "remaining binding", "value": "100%"}
{"Compound": "CN1CCC2(CC1)NC(=O)c1c(c3ccc(Cl)c(Cl)c3n1C)C2C#N (racemic)", "target": "MAP2K6", "effect on": "thermal stability", "method": "DSF", "tested at": "10 µM", "quantity": "ΔTm", "value": "0 °C"}
{"Compound": "CCCCN(CCCC)C(=O)CN1C[C@@H](c2cc(OC)c3c(c2)OCO3)[C@H](C(=O)O)[C@H]1CC(C)(C)CCC", "target": "MAP2K6", "effect on": "cell-free assay", "method": "competition with immobilised ligand", "tested at": "1 µM", "quantity": "remaining binding", "value": "90.8%"}
{"Compound": "Cc1ccc(NC(=O)c2ccc(CN3CCN(C)CC3)cc2)cc1Nc1nc(-c2cccnc2)cs1", "target": "MAP2K6", "effect on": "cell-free assay", "tested at": "0.5 µM", "quantity": "remaining signal", "value": "96.5%"}
{"Compound": "CN(C)C(=O)Cn1cc(-c2nc(C3(c4ccc(-c5cnc(N)nc5)cc4)CC3)no2)cn1", "target": "MAP2K6", "effect on": "cell-free assay", "method": "competition with immobilised ligand", "tested at": "1 µM", "quantity": "remaining binding", "value": "100%"}
{"Compound": "Cc1ccc(Nc2nccc(N(C)c3ccc4c(C)n(C)nc4c3)n2)cc1S(N)(=O)=O", "target": "MAP2K6", "effect on": "enzyme activity", "mode": "inhibitor", "tested at": "10 µM", "quantity": "inhibition", "value": "90%"}
{"Compound": "CO[C@@H](C)c1c(Nc2ccc([C@H](N(C)C(=O)C3CCS(=O)(=O)CC3)C(F)(F)F)cc2)cnc2cc(Cl)nn12", "target": "MAP2K6", "effect on": "cell-free assay", "method": "competition with immobilised ligand", "tested at": "1 µM", "quantity": "remaining binding", "value": "91%"}
{"Compound": "CC(C)(O)[C@H]1CC[C@H](Nc2ccc3ncc(-c4cccc(C(F)(F)F)c4)n3n2)CC1", "target": "MAP2K6", "effect on": "enzyme activity", "mode": "inhibitor", "tested at": "1 µM", "quantity": "remaining activity", "value": "90.6%"}
{"Compound": "O=C(Nc1cnc(Oc2ccc(F)cc2)nc1)N1CCc2ncccc2[C@@H]1c1ccc(F)cc1", "target": "MAP2K6", "effect on": "cell-free assay", "method": "competition with immobilised ligand", "tested at": "1 µM", "quantity": "remaining binding", "value": "77%"}
{"Compound": "Cc1cnc(NC2CCOCC2)nc1-n1cnc(C(=O)NC(CN)c2cc(F)cc(Cl)c2)c1 (centres unmarked)", "target": "MAP2K6", "effect on": "enzyme activity", "mode": "inhibitor", "method": "radiometric", "tested at": "1 µM", "quantity": "remaining activity", "value": "96%"}
{"Compound": "Cn1c2c(Cl)c(Cl)ccc2c2cn[nH]c(=O)c21", "target": "MAP2K6", "effect on": "thermal stability", "method": "DSF", "tested at": "10 µM", "quantity": "ΔTm", "value": "0.1 °C"}
{"Compound": "CC(C)(O)c1cncc(-c2nc3ccc(F)cc3n2C2CC2)c1", "target": "MAP2K6", "effect on": "cell-free assay", "method": "competition with immobilised ligand", "tested at": "1 µM", "quantity": "remaining binding", "value": "100%"}
{"Compound": "COc1cc(Nc2cnc(C#N)c(O[C@H](C)CN(C)C)n2)ncc1-c1cnn(C)c1", "target": "MAP2K6", "effect on": "enzyme activity", "mode": "inhibitor", "method": "radiometric", "tested at": "10 µM", "quantity": "remaining activity", "value": "91%"}
{"Compound": "Cc1ccc(C(=O)NCc2ccsc2)cc1C#Cc1cn(C(C)C)c2ncnc(N)c12", "target": "MAP2K6", "effect on": "enzyme activity", "mode": "inhibitor", "tested at": "1 µM", "quantity": "activity vs control", "value": "86%"}
{"Compound": "CN(C)CC#Cc1ccc(OCCCc2sc(N3CCc4cccc(C(=O)Nc5nc6ccccc6s5)c4C3)nc2C(=O)O)c(F)c1", "target": "MAP2K6", "effect on": "cell-free assay", "method": "competition with immobilised ligand", "tested at": "1 µM", "quantity": "remaining binding", "value": "100%"}
